Measured values as given in ChEMBL document CHEMBL1144801, “Synthesis of new benzimidazole linked pyrrolo[2,1-c][1,4]benzodiazepine conjugates with efficient DNA-binding affinity and potent cytotoxicity” (Bioorg Med Chem Lett, 2008).
Calls of active or inactive are those of the source. The rule behind the calls is not given here.

What was measured:
DNA = experiment: Binding affinity to calf thymus DNA at 1:5 (compound:DNA) molar ratio in 37degC after 18 hrs by thermal denaturation studies; assay type: nucleic-acid assay; conditions: Bos taurus
Outline: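 Calf thymus DNA with ligand at a 1:5 ligand:DNA molar ratio in aqueous 10 mM sodium phosphate + 1 mM EDTA, pH 7.00. Mixtures were incubated at 37 °C and read at 0 h and 18 h. The read-out was the shift in helix melting temperature (ΔTm) relative to CT-DNA alone.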

Bacilli = experiment: Inhibition of Bacillus amyloli BamH1 restriction endonuclease-mediated pBR322 cleavage by RED100-restriction endonuclease digestion assay
Outline: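 Plasmid pBR322 exposed to the conjugate, then digested with BamH1 (20 U) for 1 h at 37 °C. Cut and uncut products separated by agarose gel electrophoresis and visualized by ethidium bromide staining under UV. Controls were untreated pBR322 and a complete BamH1 digest.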

A549 = experiment: Cytotoxicity against human A549 cells; assay type: functional
SW-620 = experiment: Cytotoxicity against human SW620 cells; assay type: functional
SR = experiment: Cytotoxicity against human SR cells; assay type: functional
UACC-257 = experiment: Cytotoxicity against human UACC257 cells; assay type: functional
NCI/ADR-RES = experiment: Cytotoxicity against human NCI/ADR-RES cells; assay type: functional
EKVX = experiment: Cytotoxicity against human EKVX cells; assay type: functional
COLO 205 = experiment: Cytotoxicity against human COLO205 cells; assay type: functional
MCF7 = experiment: Cytotoxicity against human MCF7 cells; assay type: functional
A498 = experiment: Cytotoxicity against human A498 cells; assay type: functional
RPMI-8226 = experiment: Cytotoxicity against human RPMI8226 cells; assay type: functional
LOX IMVI = experiment: Cytotoxicity against human LOXIMVI cells; assay type: functional
DU-145 = experiment: Cytotoxicity against human DU145 cells; assay type: functional
Malme-3M = experiment: Cytotoxicity against human MALME3M cells; assay type: functional
HT-29 = experiment: Cytotoxicity against human HT29 cells; assay type: functional
OVCAR-8 = experiment: Cytotoxicity against human OVCAR8 cells; assay type: functional
BT-549 = experiment: Cytotoxicity against human BT549 cells; assay type: functional
OVCAR-5 = experiment: Cytotoxicity against human OVCAR5 cells; assay type: functional
MDA-MB-435 = experiment: Cytotoxicity against human MDA-MB-435 cells; assay type: functional
OVCAR-3 = experiment: Cytotoxicity against human OVCAR-3 cells; assay type: functional
CCRF-CEM = experiment: Cytotoxicity against human CCRF-CEM cells; assay type: functional
NCI-H522 = experiment: Cytotoxicity against human NCI-H522 cells; assay type: functional
MDA-MB-231 = experiment: Cytotoxicity against human MDA-MB-231 cells; assay type: functional
HOP-92 = experiment: Cytotoxicity against human HOP92 cells; assay type: functional
UACC-62 = experiment: Cytotoxicity against human UACC62 cells; assay type: functional
HCT-116 = experiment: Cytotoxicity against human HCT116 cells; assay type: functional
NCI-H23 = experiment: Cytotoxicity against human NCI-H23 cells; assay type: functional
UO-31 = experiment: Cytotoxicity against human UO31 cells; assay type: functional
SF-268 = experiment: Cytotoxicity against human SF268 cells; assay type: functional
M14 = experiment: Cytotoxicity against human M14 cells; assay type: functional
KM12 = experiment: Cytotoxicity against human KM12 cells; assay type: functional
HCC 2998 = experiment: Cytotoxicity against human HCC2998 cells; assay type: functional
786-0 = experiment: Cytotoxicity against human 786-0 cells; assay type: functional
MDA-MB-468 = experiment: Cytotoxicity against human MDA-MB-468 cells; assay type: functional
SF-539 = experiment: Cytotoxicity against human SF539 cells; assay type: functional
NCI-H226 = experiment: Cytotoxicity against human NCI-H226 cells; assay type: functional
ACHN = experiment: Cytotoxicity against human ACHN cells; assay type: functional
NCI-H322M = experiment: Cytotoxicity against human NCI-H322M cells; assay type: functional
U-251 = experiment: Cytotoxicity against human U251 cells; assay type: functional
TK-10 = experiment: Cytotoxicity against human TK10 cells; assay type: functional
SK-OV-3 = experiment: Cytotoxicity against human SKOV3 cells; assay type: functional
SK-MEL-2 = experiment: Cytotoxicity against human SKMEL2 cells; assay type: functional
Hs-578T = experiment: Cytotoxicity against human HS578T cells; assay type: functional
[1] = Cytotoxicity against human HL60(TB) cells; assay type: functional, HL-60(TB); conditions: HL-60
SK-MEL-28 = experiment: Cytotoxicity against human SKMEL28 cells; assay type: functional
RXF 393 = experiment: Cytotoxicity against human RXF393 cells; assay type: functional
SN12C = experiment: Cytotoxicity against human SN12C cells; assay type: functional
OVCAR-4 = experiment: Cytotoxicity against human OVCAR4 cells; assay type: functional
SNB-75 = experiment: Cytotoxicity against human SNB75 cells; assay type: functional
NCI-H460 = experiment: Cytotoxicity against human NCI-H460 cells; assay type: functional
SNB-19 = experiment: Cytotoxicity against human SNB19 cells; assay type: functional
[2] = Cytotoxicity against human OVCAR1 cells; assay type: functional
T47D = experiment: Cytotoxicity against human T47D cells; assay type: functional
K562 = experiment: Cytotoxicity against human K562 cells; assay type: functional
MOLT-4 = experiment: Cytotoxicity against human MOLT4 cells; assay type: functional
CAKI-1 = experiment: Cytotoxicity against human CAKI1 cells; assay type: functional
SK-MEL-5 = experiment: Cytotoxicity against human SKMEL5 cells; assay type: functional
HCT-15 = experiment: Cytotoxicity against human HCT15 cells; assay type: functional
HOP-62 = experiment: Cytotoxicity against human HOP62 cells; assay type: functional

In the case of COc1cc2c(cc1OCCCCCn1c(-c3cccs3)nc3ccccc31)NC(=O)[C@@H]1CCCN1C2=O, the ΔTm (DNA) is reported as 0.8 °C.
In the case of COc1cc2c(cc1OCCCCn1c(-c3ccco3)nc3ccccc31)N=C[C@@H]1CCCN1C2=O, the ΔTm (DNA) is reported as 0 °C and the Activity (Bacilli) is reported as “inactive”.
With COc1cc2c(cc1OCCCCn1c(-c3cccs3)nc3ccccc31)N=C[C@@H]1CCCN1C2=O the GI50 (A549) was 3220 nM, the GI50 (SW-620) was 1840 nM and the GI50 (SR) was 450 nM. The GI50 (UACC-257) was 2540 nM, the GI50 (NCI/ADR-RES) was 3240 nM and the GI50 (EKVX) was 3360 nM. The GI50 (COLO 205) was 1070 nM, the GI50 (MCF7) was 660 nM and the GI50 (A498) was 1680 nM. For the same compound, the GI50 (RPMI-8226) was 310 nM, the GI50 (LOX IMVI) was 780 nM and the GI50 (DU-145) was 1320 nM. The GI50 (Malme-3M) was 1740 nM, the GI50 (HT-29) was 1970 nM and the GI50 (OVCAR-8) was 2580 nM. For the same compound, the GI50 (BT-549) was 410 nM, the GI50 (OVCAR-5) was 3270 nM and the GI50 (MDA-MB-435) was 1390 nM. For the same compound, the GI50 (OVCAR-3) was 1720 nM, the GI50 (CCRF-CEM) was 240 nM and the GI50 (NCI-H522) was 1040 nM. It also gave a GI50 (MDA-MB-231) of 1390 nM, a GI50 (HOP-92) of 1330 nM and a GI50 (UACC-62) of 1570 nM. The GI50 (HCT-116) was 1750 nM, the GI50 (NCI-H23) was 2050 nM and the GI50 (UO-31) was 1230 nM. The GI50 (SF-268) was 1800 nM, the GI50 (M14) was 1350 nM and the GI50 (KM12) was 1920 nM. The GI50 (HCC 2998) was 2080 nM, the GI50 (786-0) was 1710 nM and the GI50 (MDA-MB-468) was 330 nM. It also gave a GI50 (SF-539) of 1720 nM, a GI50 (NCI-H226) of 2130 nM and a GI50 (ACHN) of 2810 nM. The ΔTm (DNA) was 1 °C, the GI50 (NCI-H322M) was 2700 nM and the GI50 (U-251) was 1770 nM. It also gave a GI50 (TK-10) of 2090 nM, a GI50 (SK-OV-3) of 3320 nM and a GI50 (SK-MEL-2) of 1470 nM. For the same compound, the GI50 (Hs-578T) was 1700 nM, the GI50 [1] was 5180 nM and the GI50 (SK-MEL-28) was 1530 nM. For the same compound, the GI50 (RXF 393) was 1340 nM, the GI50 (SN12C) was 2500 nM and the GI50 (OVCAR-4) was 1610 nM. For the same compound, the GI50 (SNB-75) was 1220 nM, the GI50 (NCI-H460) was 1550 nM and the GI50 (SNB-19) was 1530 nM. The GI50 [2] was 750 nM, the GI50 (T47D) was 500 nM and the GI50 (K562) was 15500 nM. The GI50 (MOLT-4) was 3790 nM, the GI50 (CAKI-1) was 940 nM and the GI50 (SK-MEL-5) was 1090 nM. It also gave a GI50 (HCT-15) of 3190 nM.
For COc1cc2c(cc1OCCCCCn1c(-c3ccco3)nc3ccccc31)N=C[C@@H]1CCCN1C2=O, the GI50 (A549) was < 10 nM, the GI50 (SW-620) was < 10 nM and the GI50 (SR) was < 10 nM. The GI50 (UACC-257) was < 10 nM, the GI50 (NCI/ADR-RES) was 230 nM and the GI50 (EKVX) was < 10 nM. The GI50 (COLO 205) was < 10 nM, the GI50 (MCF7) was < 10 nM and the GI50 (A498) was < 10 nM. For the same compound, the GI50 (RPMI-8226) was < 10 nM, the GI50 (LOX IMVI) was < 10 nM and the GI50 (DU-145) was 20 nM. For the same compound, the GI50 (Malme-3M) was 10 nM, the GI50 (HT-29) was < 10 nM and the GI50 (OVCAR-8) was < 10 nM. For the same compound, the GI50 (BT-549) was < 10 nM, the GI50 (OVCAR-5) was < 10 nM and the GI50 (MDA-MB-435) was < 10 nM. The GI50 (OVCAR-3) was < 10 nM, the GI50 (CCRF-CEM) was < 10 nM and the GI50 (NCI-H522) was < 10 nM. For the same compound, the GI50 (MDA-MB-231) was 10 nM, the GI50 (HOP-92) was 10 nM and the GI50 (UACC-62) was < 10 nM. The GI50 (HCT-116) was < 10 nM, the GI50 (NCI-H23) was < 10 nM and the GI50 (UO-31) was 100 nM. The GI50 (SF-268) was < 10 nM, the GI50 (M14) was < 10 nM and the GI50 (KM12) was < 10 nM. The GI50 (786-0) was < 10 nM, the GI50 (MDA-MB-468) was < 10 nM and the GI50 (SF-539) was < 10 nM. For the same compound, the GI50 (NCI-H226) was < 10 nM, the GI50 (ACHN) was < 10 nM and the ΔTm (DNA) was 7 °C. The GI50 (NCI-H322M) was 30 nM, the GI50 (U-251) was < 10 nM and the GI50 (TK-10) was 10 nM. For the same compound, the GI50 (SK-OV-3) was < 10 nM, the GI50 (SK-MEL-2) was 20 nM and the GI50 (Hs-578T) was < 10 nM. For the same compound, the GI50 [1] was < 10 nM, the GI50 (SK-MEL-28) was < 10 nM and the GI50 (RXF 393) was < 10 nM. The GI50 (SN12C) was < 10 nM, the GI50 (OVCAR-4) was < 10 nM and the GI50 (SNB-75) was < 10 nM. The GI50 (NCI-H460) was < 10 nM, the GI50 (SNB-19) was < 10 nM and the GI50 [2] was 10 nM. The GI50 (T47D) was < 10 nM, the GI50 (K562) was < 10 nM and the GI50 (MOLT-4) was < 10 nM. For the same compound, the GI50 (CAKI-1) was < 10 nM, the GI50 (SK-MEL-5) was < 10 nM and the GI50 (HOP-62) was < 10 nM. For the same compound, the GI50 (HCT-15) was 20 nM and the Activity (Bacilli) was “Active”.
For COc1cc2c(cc1O)N=C[C@@H]1CCCN1C2=O, the ΔTm (DNA) was 0.7 °C.
With COc1cc2c(cc1OCCCn1c(-c3cccs3)nc3ccccc31)N=C[C@@H]1CCCN1C2=O the ΔTm (DNA) was 5.1 °C.
COc1cc2c(cc1OCCCn1c(-c3ccco3)nc3ccccc31)NC(=O)[C@@H]1CCCN1C2=O gave a ΔTm (DNA) of 0.7 °C.
With COc1cc2c(cc1OCCCn1c(-c3ccco3)nc3ccccc31)N=C[C@@H]1CCCN1C2=O the ΔTm (DNA) was 6.1 °C.
Work on COc1cc2c(cc1OCCCCCn1c(-c3cccs3)nc3ccccc31)N=C[C@@H]1CCCN1C2=O yielded a ΔTm (DNA) of 6.1 °C.
